Experimental data from ChEMBL document CHEMBL3871264, “Design of a novel thiophene inhibitor of 15-lipoxygenase-1 with both anti-inflammatory and neuroprotective properties” (Eur J Med Chem, 2016).
Calls of active or inactive are those of the source. No cut-off for these calls is given here.

B1: Polyunsaturated fatty acid lipoxygenase ALOX15 (Homo sapiens), P16050 (protein)
chain: MGLYRIRVSTGASLYAGSNNQVQLWLVGQHGEAALGKRLWPARGKETELKVEVPEYLGPLLFVKLRKRHLLKDDAWFCNWISVQGPGAGDEVRFPCYRWVEGNGVLSLPEGTGRTVGEDPQGLFQKHREEELEERRKLYRWGNWKDGLILNMAGAKLYDLPVDERFLEDKRVDFEVSLAKGLADLAIKDSLNVLTCWKDLDDFNRIFWCGQSKLAERVRDSWKEDALFGYQFLNGANPVVLRRSAHLPARLVFPPGMEELQAQLEKELEGGTLFEADFSLLDGIKANVILCSQQHLAAPLVMLKLQPDGKLLPMVIQLQLPRTGSPPPPLFLPTDPPMAWLLAKCWVRSSDFQLHELQSHLLRGHLMAEVIVVATMRCLPSIHPIFKLIIPHLRYTLEINVRARTGLVSDMGIFDQIMSTGGGGHVQLLKQAGAFLTYSSFCPPDDLADRGLLGVKSSFYAQDALRLWEIIYRYVEGIVSLHYKTDVAVKDDPELQTWCREITEIGLQGAQDRGFPVSLQARDQVCHFVTMCIFTCTGQHASVHLGQLDWYSWVPNAPCTMRLPPPTTKDATLETVMATLPNFHQASLQMSITWQLGRRQPVMVAVGQHEEEYFSGPEPKAVLKKFREELAALDKEIEIRNAKLDMPYEYLRPSVVENSVAI

These molecules were tested against T1, Polyunsaturated fatty acid lipoxygenase ALOX15 (Mus musculus) (UniProt P39654) (assay: Inhibition of 15-LOX-1 in mouse HT22 cells assessed as inhibition of glutamate-induced lipid peroxidation at 1 uM incubated for 14 to 16 hrs by BODIPY 581/591 C11 staining based FACS analysis). Conditions: HT-22.
T1 sequence (whole entry): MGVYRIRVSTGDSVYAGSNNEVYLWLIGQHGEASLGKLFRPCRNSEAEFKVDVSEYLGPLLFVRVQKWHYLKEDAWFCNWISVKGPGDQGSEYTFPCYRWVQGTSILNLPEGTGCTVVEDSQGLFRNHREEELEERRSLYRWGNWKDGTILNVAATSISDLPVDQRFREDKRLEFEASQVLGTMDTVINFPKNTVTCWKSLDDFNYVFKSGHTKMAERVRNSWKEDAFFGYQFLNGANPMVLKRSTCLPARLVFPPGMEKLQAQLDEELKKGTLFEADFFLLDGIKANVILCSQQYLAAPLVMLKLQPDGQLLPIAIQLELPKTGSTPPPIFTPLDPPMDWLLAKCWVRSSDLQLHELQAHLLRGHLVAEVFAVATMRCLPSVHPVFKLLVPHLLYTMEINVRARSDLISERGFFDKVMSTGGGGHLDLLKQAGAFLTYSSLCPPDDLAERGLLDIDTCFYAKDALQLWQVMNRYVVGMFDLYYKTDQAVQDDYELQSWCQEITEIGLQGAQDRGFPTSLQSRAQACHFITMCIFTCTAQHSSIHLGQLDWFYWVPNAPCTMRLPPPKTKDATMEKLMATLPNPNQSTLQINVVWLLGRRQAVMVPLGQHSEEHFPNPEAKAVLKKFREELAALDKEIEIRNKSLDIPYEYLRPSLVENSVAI
Format: cell-based
Procedure, shortened: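 HT-22 cells were seeded at 5x10^4 per well and incubated overnight. They were then exposed to 4 mM glutamate in DMEM/10% FCS, with or without 10 µM test inhibitor or 1 µM PD146176, for 6-7 h or 14-16 h. Cells were stained with BODIPY 581/591 C11 at 2 µM final for 1 h at 37 °C. The red-to-green fluorescence shift was read by flow cytometry (488 nm excitation). At least 3 experiments were run, each in triplicate.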
In the case of c1ccc2c(c1)SCc1c-2[nH]c2ccccc12, the inhibition is reported as “Active”.

The molecules below were run on CCCCNC(=O)c1cc(-c2ccccc2)sc1N (assay: Competitive inhibition of human 15-LOX-1 assessed as apparent Km at 15 uM by Lineweaver-Burk plot analysis (reference value: 9.1 +/- 3.4 microM)). Conditions: not given.
Procedure, shortened: (§1)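 Purified enzyme activity was read as UV absorbance at 234 nm of the product formed from linoleic acid substrate, in 96-well format. Substrate-dependence runs were done with and without inhibitor. Apparent Km and Vmax were derived from Lineweaver-Burk plots.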
Molecule B1 has a Km of 38.2 µM.

These molecules were tested on CCCCNC(=O)c1cc(-c2ccccc2)sc1N (assay: Competitive inhibition of human 15-LOX-1 assessed as apparent Km at 5 uM by Lineweaver-Burk plot analysis (reference value: 9.1 +/- 3.4 microM)). Conditions: not given.
Procedure, shortened: as §1
In the case of B1, the Km is reported as 14.2 µM.

The molecules below were run against T1, Polyunsaturated fatty acid lipoxygenase ALOX15 (Mus musculus) (assay: Inhibition of 15-LOX-1 in mouse HT22 cells assessed as protection against glutamate-induced cell death by measuring increase in cell viability at 1 uM cotreated with glutamate measured for 16 to 20 hrs by MTT assay). Conditions: HT-22, in the assay text read “14 to 16 hrs” for “16 to 20 hrs”.
Format: cell-based
Procedure, shortened: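 HT-22 cells were seeded at 8x10^3 per well and incubated overnight. They were challenged with 4 mM glutamate in DMEM/10% FCS. Inhibitor was given either with glutamate (1-20 µM; PD146176 at 1 µM) or added at 5 or 10 µM 2, 4, 6 or 8 h after glutamate. After 14-16 h, MTT was added at 0.5 mg/mL for 1 h at 37 °C. Formazan was dissolved in DMSO and read at 570 nm minus 630 nm background, expressed relative to control. Three experiments were run with 6-8 replicates each.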
c1ccc2c(c1)SCc1c-2[nH]c2ccccc12 was tested, and the inhibition was “Active”.

These molecules were tested against T1, Polyunsaturated fatty acid lipoxygenase ALOX15 (Mus musculus) (assay: Inhibition of 15-LOX-1 in mouse HT22 cells assessed as protection against glutamate-induced cell impedance at 1 uM cotreated with glutamate up to 16 hrs by real time cell viability assay). Conditions: HT-22.
Format: cell-based
Procedure, shortened: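 HT-22 cells were seeded at 8x10^3 per well, incubated overnight, then given 4 mM glutamate. Inhibitor was either co-applied (1-20 µM; PD146176 at 1 µM) or added at 10 µM 2, 4, 6 or 8 h after glutamate. Impedance was recorded in real time for 16-20 h, with cell index normalized just before glutamate addition.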
c1ccc2c(c1)SCc1c-2[nH]c2ccccc12 was tested, and the inhibition was “Active”.

These molecules were tested against T2, Polyunsaturated fatty acid lipoxygenase ALOX15 (Homo sapiens, UniProt P16050) (assay: Inhibition of human 15-LOX-1 assessed as reduction in conversion of linoleic acid to 13(S)-HpODE incubated for 10 mins followed by linoleic acid addition by UV-absorbance analysis). Conditions: not given.
T2 sequence (P16050 whole entry): B1 chain
Molecule CCCCNC(=O)c1c(N)sc(-c2ccc(Cl)cc2)c1CCCC has an IC50 of over 50 µM.
Molecule CCCCN(CCCC)C(=O)c1cc(-c2ccccc2)sc1N has an IC50 of 50 to 152 µM.
In the case of CCCCNC(=O)c1c(N)sc(-c2ccccc2)c1CCCC, the IC50 is reported as over 50 µM.
Molecule CCCCNC(=O)c1cc(CC)sc1N has an IC50 of 50 to 65.3 µM.
For CCCCNC(=O)c1cc(C)sc1N, the IC50 was 50 to 354 µM.
With CCCCNC(=O)c1cc(Cc2ccccc2)sc1N the IC50 was 50 to 115 µM.
CCCCNC(=O)c1cc(CCC)sc1N showed an IC50 of 50 to 65.4 µM.
CCCCCc1cc(C(=O)NCCCC)c(N)s1 was tested, and the IC50 was 50 to 61.4 µM.
For Nc1sc(-c2ccccc2)cc1C(=O)NCCCCc1ccccc1, the IC50 was 50 to 81.7 µM.
CCCCNC(=O)c1cc(-c2ccc(Cl)cc2)sc1N was tested, and the IC50 was 50 to 519 µM.
In the case of CCCCNC(=O)c1c(N)sc(-c2ccccc2)c1C, the IC50 is reported as over 50 µM.
Molecule CCCCNC(=O)c1cc(-c2ccc(Br)cc2)sc1N has an IC50 of 50 to 71.1 µM.
For CCCCn1c(=O)[nH]c2sc(-c3ccccc3)cc2c1=O, the IC50 was 50 to 67.3 µM.
